Experiments:
[1] = Cmax in anesthetized Beagle dog at 3 mg/kg, iv; type: ADME, organism-based, Canis lupus familiaris; parameters: dose 3 mg/kg, route intravenous; conditions: in vivo
Method in brief: (§1)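 Anesthetized, ventilated dogs given 3 mg/kg iv and monitored for cardiovascular effects.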

[2] = target: T1, Histamine H3 receptor (Homo sapiens, UniProt Q9Y5N1); experiment: Antagonist activity at human cloned histamine H3 receptor expressed in CHO-K1 cells assessed as inhibition of R-alpha-methylhistamine-induced [35S]GTPgammaS binding; type: functional, cell-based
[3] = target: Voltage-gated inwardly rectifying potassium channel KCNH2 (Homo sapiens, UniProt Q12809); experiment: Antagonist activity at human ERG in HEK293 cells assessed as inhibition of [35S]N-[(4R)-1'-[(2R)-6-cyano-1,2,3,4-tetrahydro-2-naphthalenyl]-3,4-dihydro-4-hydroxyspiro[2H-1-benzopyran-2,4'-piperidin]-6-yl]methanesulfonamide binding
[4] = Plasma clearance in Sprague-Dawley rat at 1 mg/kg, iv; type: ADME, organism-based; parameters: dose 1 mg/kg, route intravenous
Method in brief: (§2)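 Male SD rats, male Beagle dogs, male rhesus monkeys given single doses iv (PEG400/EtOH/H2O 50/10/40) or po by gavage (0.5% methylcellulose suspension). Rats 1 mg/kg iv and 3 mg/kg po; dogs and monkeys 0.3 mg/kg iv and 1 mg/kg po. Plasma sampled at multiple times up to 24 h, deproteinized with ethanol plus internal standard. Mean of n = 3 animals/dose.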

[5] = Plasma clearance in Beagle dog at 0.3 mg/kg, iv; type: ADME, organism-based, Canis lupus familiaris; parameters: dose 0.3 mg/kg, route intravenous; method in brief: as §2
[6] = Plasma clearance in rhesus monkey at 0.3 mg/kg, iv; type: ADME, organism-based, Macaca mulatta; parameters: dose 0.3 mg/kg, route intravenous; method in brief: as §2
[7] = AUC (0 to infinity) in Sprague-Dawley rat at 3 mg/kg, po; type: ADME, organism-based; parameters: time infinity, dose 3 mg/kg, route oral; conditions: plasma; method in brief: as §2
[8] = AUC (0 to infinity) in Beagle dog at 1 mg/kg, po; type: ADME, organism-based, Canis lupus familiaris, Plasma; parameters: time infinity, dose 1 mg/kg, route oral; conditions: Beagle, plasma; method in brief: as §2
[9] = AUC (0 to infinity) in rhesus monkey at 1 mg/kg, po; type: ADME, organism-based, Macaca mulatta, Plasma; parameters: time infinity, dose 1 mg/kg, route oral; conditions: plasma; method in brief: as §2
[10] = Cmax in Sprague-Dawley rat at 1 mg/kg, iv and 3 mg/kg, po; type: ADME, organism-based; conditions: in vivo; method in brief: as §2
[11] = Cmax in Beagle dog at 0.3 mg/kg, iv and 1 mg/kg, po; type: ADME, organism-based, Canis lupus familiaris; conditions: in vivo; method in brief: as §2
[12] = Cmax in rhesus monkey at 0.3 mg/kg, iv and 1 mg/kg, po; type: ADME, organism-based, Macaca mulatta; conditions: in vivo; method in brief: as §2
[13] = Oral bioavailability in Sprague-Dawley rat at 3 mg/kg; type: ADME, organism-based; conditions: in vivo; method in brief: as §2
[14] = Oral bioavailability in Beagle dog at 1 mg/kg; type: ADME, organism-based, Canis lupus familiaris; conditions: Beagle, in vivo; method in brief: as §2
[15] = Oral bioavailability in rhesus monkey at 1 mg/kg; type: ADME, organism-based, Macaca mulatta; conditions: in vivo; method in brief: as §2
[16] = Plasma concentration in Sprague-Dawley rat at 10 mg/kg, po after 2 hrs; type: ADME, organism-based; parameters: dose 10 mg/kg, route oral
Method in brief: (§3)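 Male SD rats dosed orally at 10 mg/kg. Plasma, brain and CSF concentrations determined 2 h after dosing. Brain/plasma ratio taken from these levels. Mean of n = 3 animals.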

[17] = system: Brain; experiment: Drug level in Sprague-Dawley rat brain at 10 mg/kg, po after 2 hrs; type: ADME, organism-based; parameters: dose 10 mg/kg, route oral; conditions: in vivo; method in brief: as §3
[18] = Drug level in Sprague-Dawley rat cerebrospinal fluid at 10 mg/kg, po after 2 hrs; type: ADME, organism-based; parameters: dose 10 mg/kg, route oral; conditions: read-out: Drug uptake; method in brief: as §3
[19] = Ratio of drug level in brain to plasma in Sprague-Dawley rat at 10 mg/kg, po after 2 hrs; type: ADME, organism-based; parameters: dose 10 mg/kg, route oral; conditions: read-out: BPR; method in brief: as §3
[20] = Ratio of drug level in cerebrospinal fluid to brain in Sprague-Dawley rat at 10 mg/kg, po after 2 hrs; type: ADME, organism-based, CSF/Brain; parameters: dose 10 mg/kg, route oral; conditions: in vivo
[21] = system: LLC-PK1; experiment: Ratio of permeability from apical to basolateral side over basolateral to apical side in pig LLC-PK1 cells expressing human MDR1; type: ADME, cell-based, Sus scrofa
[22] = system: LLC-PK1; experiment: Ratio of permeability from apical to basolateral side over basolateral to apical side in pig LLC-PK1 cells expressing mouse MDR1a; type: ADME, cell-based, Sus scrofa
[23] = target: T1, Histamine H3 receptor; experiment: Displacement of [3H]N-alpha-methylhistamine from human recombinant histamine H3 receptor expressed in CHO-K1 cells; type: cell-based
[24] = target: Histamine H3 receptor (Rattus norvegicus, UniProt Q9QYN8); experiment: Displacement of [3H]N-alpha-methylhistamine from rat recombinant histamine H3 receptor expressed in HEK293 cells; type: cell-based
[25] = target: Histamine H3 receptor (Mus musculus, UniProt P58406); experiment: Displacement of [3H]N-alpha-methylhistamine from mouse recombinant histamine H3 receptor
[26] = system: Rattus norvegicus; experiment: Increase in tele-methylhistamine level in po dosed Sprague-Dawley rat brain after 2 hrs relative to control; type: functional, organism-based
Method in brief: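 Male SD rats given vehicle (0.5% methylcellulose) or compound po at 1, 3, 10 mg/kg, co-dosed with pargyline ip. Decapitated at 2 h and brains homogenized. tele-Methylhistamine measured by HPLC with fluorometry after solid-phase extraction. Mean ± SE from five experiments. Compared with vehicle by ANOVA with Dunnett's test.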

[27] = system: Rattus norvegicus; experiment: Ex vivo receptor occupancy of histamine H3 receptor in Sprague-Dawley rat assessed as drug level in brain at 1 mg/kg, po after 2 hrs; type: functional
Method in brief: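 Male SD rats given vehicle or 1 mg/kg compound by oral gavage and decapitated at 2 h. Striatal sections (20 μm) incubated 10 min at room temperature with 400 pM tritiated H3 inverse agonist radioligand in sodium phosphate buffer. Nonspecific binding defined with 10 μM R-α-methylhistamine. Beta-Imager exposure 6 h. Drug levels measured by LC-MS/MS.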

[28] = Ex vivo drug level wild type mdr1a (+/+) CF1 mouse plasma at 1 mg/kg, po after 2 hrs; type: ADME, organism-based; parameters: dose 1 mg/kg, route oral; conditions: read-out: Drug uptake
Method in brief: (§4)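 Female mdr1a (+/+) and mdr1a (−/−) CF-1 mice dosed by oral gavage. Terminal blood and whole brain collected 2 h later. Brain homogenized by ultrasonication in 4 volumes water. Plasma and brain deproteinized with ethanol plus internal standard, then measured by LC-MS/MS (positive ESI, MRM). Mean ± SE, n = 3. Brain/plasma ratios calculated from mean values.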

[29] = Ex vivo drug level in mdr1a (-/-) deficient CF1 mouse plasma at 1 mg/kg, po after 2 hrs; type: ADME, organism-based; parameters: dose 1 mg/kg, route oral; conditions: read-out: Drug uptake; method in brief: as §4
[30] = system: Brain; experiment: Ex vivo drug level in wild type mdr1a (+/+) CF1 mouse brain at 1 mg/kg, po after 2 hrs; type: ADME, organism-based; parameters: dose 1 mg/kg, route oral; method in brief: as §4
[31] = system: Brain; experiment: Ex vivo drug level in mdr1a deficient CF1 mouse brain at 1 mg/kg, po after 2 hrs; type: ADME, organism-based; parameters: dose 1 mg/kg, route oral; method in brief: as §4
[32] = Ratio of drug level brain to plasma in wild type mdr1a (+/+) CF1 mouse at 1 mg/kg, po after 2 hrs; type: ADME, organism-based; parameters: dose 1 mg/kg, route oral; conditions: read-out: BPR; method in brief: as §4
[33] = Ratio of drug level brain to plasma in mdr1a (-/-) deficient CF1 mouse at 1 mg/kg, po after 2 hrs; type: ADME, organism-based; parameters: dose 1 mg/kg, route oral; conditions: read-out: BPR; method in brief: as §4
[34] = system: Mus musculus; experiment: Ex vivo receptor occupancy of histamine H3 receptor expressed in po dosed wild type CF1 mouse plasma assessed by brain occupancy/brain to plasma ratio after 2 hrs; type: functional
Method in brief: (§5)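 Female wild-type and mdr1a (−/−) CF-1 mice given vehicle or compound po (0.1–3 mg/kg) and decapitated at 2 h. Coronal striatal sections (20 μm) incubated 10 min at room temperature with 400 pM tritiated quinazolinone H3 inverse agonist radioligand in sodium phosphate buffer. Nonspecific binding defined with 10 μM R-α-methylhistamine. Sections imaged 6 h by beta-Imager. Brain Occ90 obtained from occupancy versus brain concentration. Plasma Occ90 = brain Occ90/brain-to-plasma ratio.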

[35] = system: Mus musculus; experiment: Ex vivo receptor occupancy of histamine H3 receptor expressed in po dosed MDR1a deficient CF1 mouse plasma assessed by brain occupancy/brain to plasma ratio after 2 hrs; type: functional; method in brief: as §5
[36] = system: Mus musculus; experiment: Ex vivo receptor occupancy of histamine H3 receptor expressed in wild type po dosed CF1 mouse brain after 2 hrs; type: functional; method in brief: as §5
[37] = target: Histamine H1 receptor (Homo sapiens, UniProt P35367); experiment: Inhibition of human histamine H1 receptor
[38] = target: Histamine H2 receptor (Homo sapiens, UniProt P25021); experiment: Inhibition of human histamine H2 receptor
[39] = target: Histamine H4 receptor (Homo sapiens, UniProt Q9H3N8); experiment: Inhibition of human histamine H4 receptor
[40] = system: Canis familiaris; experiment: Toxicity against in anesthetized Beagle dog assessed as cardiovascular effects; type: organism-based, Canis lupus familiaris; conditions: in vivo; method in brief: as §1
[41] = system: Mus musculus; experiment: Toxicity against in ICR mouse assessed as gross behavior activity at 100 mg/kg; type: organism-based; parameters: dose 100 mg/kg; conditions: in vivo
Method in brief: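 Mice dosed orally at 100 mg/kg. Scored for psychomotor and motor activity, muscle tone, CNS excitation, autonomic responses and reflexes.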

T1 sequence (Q9Y5N1 whole entry): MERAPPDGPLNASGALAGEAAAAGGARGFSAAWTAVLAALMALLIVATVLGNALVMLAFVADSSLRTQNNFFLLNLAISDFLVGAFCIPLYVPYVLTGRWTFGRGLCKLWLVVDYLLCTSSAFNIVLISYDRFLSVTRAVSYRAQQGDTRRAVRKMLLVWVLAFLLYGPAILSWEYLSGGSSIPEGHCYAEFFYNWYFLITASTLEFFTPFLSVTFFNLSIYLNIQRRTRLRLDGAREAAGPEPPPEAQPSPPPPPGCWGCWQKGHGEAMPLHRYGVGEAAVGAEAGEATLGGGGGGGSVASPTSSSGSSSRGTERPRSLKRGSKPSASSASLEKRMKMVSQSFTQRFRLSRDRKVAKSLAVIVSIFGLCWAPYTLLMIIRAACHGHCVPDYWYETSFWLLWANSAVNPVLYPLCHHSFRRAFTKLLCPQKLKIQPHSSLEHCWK
Histamine H1 receptor, sequence (P35367 whole entry): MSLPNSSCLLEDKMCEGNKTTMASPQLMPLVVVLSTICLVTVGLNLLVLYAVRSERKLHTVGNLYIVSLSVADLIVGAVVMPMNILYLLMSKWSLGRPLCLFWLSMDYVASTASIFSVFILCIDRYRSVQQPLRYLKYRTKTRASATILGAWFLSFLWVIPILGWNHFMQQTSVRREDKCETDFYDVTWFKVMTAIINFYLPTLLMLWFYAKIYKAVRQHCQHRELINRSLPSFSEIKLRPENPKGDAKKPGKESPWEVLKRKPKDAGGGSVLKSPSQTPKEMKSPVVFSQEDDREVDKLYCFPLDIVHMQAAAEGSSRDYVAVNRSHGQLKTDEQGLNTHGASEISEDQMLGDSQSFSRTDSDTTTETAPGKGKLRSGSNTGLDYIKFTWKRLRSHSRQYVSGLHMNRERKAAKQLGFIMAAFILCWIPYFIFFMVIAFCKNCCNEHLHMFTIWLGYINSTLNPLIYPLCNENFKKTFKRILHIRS
Histamine H3 receptor (Rattus norvegicus, UniProt Q9QYN8), sequence (Q9QYN8 whole entry): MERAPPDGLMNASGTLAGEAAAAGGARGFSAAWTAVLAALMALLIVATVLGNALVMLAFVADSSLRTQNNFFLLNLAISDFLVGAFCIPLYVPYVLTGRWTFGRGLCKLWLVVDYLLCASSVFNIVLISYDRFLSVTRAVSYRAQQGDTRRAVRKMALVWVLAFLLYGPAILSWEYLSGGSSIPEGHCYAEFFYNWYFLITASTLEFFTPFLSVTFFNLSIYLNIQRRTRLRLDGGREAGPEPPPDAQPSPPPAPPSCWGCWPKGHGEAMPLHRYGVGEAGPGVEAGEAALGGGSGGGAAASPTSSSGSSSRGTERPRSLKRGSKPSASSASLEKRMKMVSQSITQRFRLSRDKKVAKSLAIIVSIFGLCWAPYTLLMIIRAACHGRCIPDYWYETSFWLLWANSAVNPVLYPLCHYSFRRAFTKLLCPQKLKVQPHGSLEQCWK
Histamine H3 receptor (Mus musculus, UniProt P58406), sequence (P58406 whole entry): as the sequence (Q9QYN8 whole entry) above, with T15A, A286T, A290G, R387H, I389V counted along it
Histamine H4 receptor, sequence (Q9H3N8 whole entry): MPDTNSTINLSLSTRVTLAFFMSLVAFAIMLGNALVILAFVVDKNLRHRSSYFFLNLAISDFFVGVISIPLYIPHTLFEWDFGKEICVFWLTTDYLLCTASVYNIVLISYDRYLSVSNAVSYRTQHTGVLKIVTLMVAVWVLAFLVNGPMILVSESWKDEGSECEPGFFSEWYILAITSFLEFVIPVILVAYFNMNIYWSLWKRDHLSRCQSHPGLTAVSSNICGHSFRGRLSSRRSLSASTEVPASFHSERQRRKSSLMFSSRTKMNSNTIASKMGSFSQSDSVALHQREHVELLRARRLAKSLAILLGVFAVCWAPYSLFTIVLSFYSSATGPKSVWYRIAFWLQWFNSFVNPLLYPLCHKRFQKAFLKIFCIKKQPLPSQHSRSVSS
Histamine H2 receptor, sequence (P25021 whole entry): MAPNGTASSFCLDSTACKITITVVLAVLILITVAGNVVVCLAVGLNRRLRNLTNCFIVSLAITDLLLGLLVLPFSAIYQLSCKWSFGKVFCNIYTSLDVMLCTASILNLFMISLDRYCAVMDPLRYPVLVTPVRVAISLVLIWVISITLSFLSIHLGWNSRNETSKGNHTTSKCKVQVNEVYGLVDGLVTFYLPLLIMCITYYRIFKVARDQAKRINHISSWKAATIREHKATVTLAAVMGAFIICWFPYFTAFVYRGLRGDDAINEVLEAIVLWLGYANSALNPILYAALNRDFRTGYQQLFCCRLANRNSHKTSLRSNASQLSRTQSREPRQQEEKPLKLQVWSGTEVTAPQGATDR
Voltage-gated inwardly rectifying potassium channel KCNH2, sequence (Q12809 whole entry): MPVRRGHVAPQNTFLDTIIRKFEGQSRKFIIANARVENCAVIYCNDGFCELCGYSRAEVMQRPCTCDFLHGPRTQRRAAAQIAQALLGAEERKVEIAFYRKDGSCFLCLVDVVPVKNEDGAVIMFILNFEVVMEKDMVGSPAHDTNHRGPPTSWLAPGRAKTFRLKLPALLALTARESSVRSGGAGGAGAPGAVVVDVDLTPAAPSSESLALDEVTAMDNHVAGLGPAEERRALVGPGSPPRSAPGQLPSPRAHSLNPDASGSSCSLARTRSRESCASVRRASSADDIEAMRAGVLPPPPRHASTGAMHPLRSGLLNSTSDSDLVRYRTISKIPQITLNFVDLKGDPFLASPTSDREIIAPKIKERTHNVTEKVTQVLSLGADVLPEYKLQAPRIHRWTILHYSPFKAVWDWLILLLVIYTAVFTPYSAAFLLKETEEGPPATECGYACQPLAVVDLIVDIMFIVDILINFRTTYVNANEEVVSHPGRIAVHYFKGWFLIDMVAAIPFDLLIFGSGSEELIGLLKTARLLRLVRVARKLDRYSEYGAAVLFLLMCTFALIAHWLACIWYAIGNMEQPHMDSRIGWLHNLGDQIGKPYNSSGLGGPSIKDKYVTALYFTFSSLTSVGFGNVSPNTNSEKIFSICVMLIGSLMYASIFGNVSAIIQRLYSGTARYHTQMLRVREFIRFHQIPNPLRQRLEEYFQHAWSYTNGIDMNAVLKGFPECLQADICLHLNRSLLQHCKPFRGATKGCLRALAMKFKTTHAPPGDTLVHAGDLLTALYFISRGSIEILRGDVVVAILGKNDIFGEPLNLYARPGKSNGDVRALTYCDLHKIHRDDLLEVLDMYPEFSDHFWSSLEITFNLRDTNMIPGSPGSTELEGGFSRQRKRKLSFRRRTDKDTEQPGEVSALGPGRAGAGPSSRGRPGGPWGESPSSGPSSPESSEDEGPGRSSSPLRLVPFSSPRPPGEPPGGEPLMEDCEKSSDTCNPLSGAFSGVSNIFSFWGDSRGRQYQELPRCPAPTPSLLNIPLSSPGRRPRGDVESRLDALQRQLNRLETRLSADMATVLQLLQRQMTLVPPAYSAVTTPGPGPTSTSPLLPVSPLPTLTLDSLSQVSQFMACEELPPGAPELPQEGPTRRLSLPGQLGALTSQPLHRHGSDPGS

SMILES: Cc1nc2cccc(C(F)(F)F)c2c(=O)n1-c1ccc(OC2CCN(C3CCC3)CC2)cc1
- Cmax [1]: 3200 nM
- IC50 [2]: 0.33 nM
- IC50 [3]: > 10000 nM
- clearance [4]: 24 mL/min/kg
- clearance [5]: 13 mL/min/kg
- clearance [6]: 26 mL/min/kg
- AUC(0-inf) [7]: 1.66 µM·h
- AUC(0-inf) [8]: 1.3 µM·h
- AUC(0-inf) [9]: 0.15 µM·h
- Cmax [10]: 420 nM
- Cmax [11]: 280 nM
- Cmax [12]: 50 nM
- bioavailability [13]: 33%
- bioavailability [14]: 46%
- bioavailability [15]: 11%
- concentration at 2 h [16]: 700 nM
- Drug uptake [17]: 2.3 nmol/g
- concentration at 2 h [18]: 110 nM
- Kp at 2 h [19]: 3.3
- Ratio [20]: 0.05
- Ratio [21]: 0.7
- Ratio [22]: 2.5
- Ki [23]: 3.6 nM
- Ki [24]: 2.3 nM
- Ki [25]: 3.9 nM
- Activity [26]: Dose-dependent effect
- Activity [27]: >90%
- concentration at 2 h [28]: 12 nM
- concentration at 2 h [29]: 10 nM
- Drug uptake [30]: 0.031 nmol/g
- Drug uptake [31]: 0.137 nmol/g
- Kp at 2 h [32]: 2.6
- Kp at 2 h [33]: 13
- Occ90 [34]: 58 nM
- Occ90 [35]: 11 nM
- Occ90 [36]: 0.15 nmol/g
- IC50 [37]: > 10000 nM
- IC50 [38]: > 10000 nM
- IC50 [39]: > 10000 nM
- Activity [40]: Non-toxic
- Activity [41]: Non-toxic

— ChEMBL document CHEMBL1142515, “Synthesis and evaluation of structurally constrained quinazolinone derivatives as potent and selective histamine H3 receptor inverse agonists” (J Med Chem, 2008)
